The RNAGym collection of RNA variant scans (doi:10.1126/science.aae0568)
Fewer inactive variants are shown than the library holds.

B1: tRNA (parent)
chain: GUUCCGUUGGCGUAAUGGUAACGCGUCUCCCUCCUAAGGAGAAGACUGCGGGUUCGAGUCCCGUACGGAACG

Variants of: B1
Assay: yeast fitness relative to wild type (ratio to wild type); higher = fitter; tRNA-Arg(CCU), competitive growth, 37 C, YPD
Outline: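 A pool of Saccharomyces cerevisiae strains, each with a tRNA-Arg(CCU) gene variant at the native genomic locus, was competed in YPD at 37°C for 24 hours across six parallel replicates. The variants had been chemically synthesised at a 3% per-site mutation rate over 69 sites, and gene amplicons before and after competition were read by 100-nucleotide paired-end sequencing. Darwinian fitness relative to wild type rested on changes in genotype frequencies. Genotypes required ≥ 100 starting reads, and estimates < 0.5 were set to 0.5.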

Variant | yeast fitness
C5U G44C G68U | 0.663
C5U G10A U13A A15G G50C A57G | ≤ 0.5
C5U G25A A45G G50C A69C | ≤ 0.5
C5U C66G | 0.779
C5U C66A | 0.729
C5U G39C | 0.769
C5U U13G C30U | 0.663
G6A A14G A42G | 0.549
C5U U8A G18A A69C | ≤ 0.5
C5U U13C U19A A21U C24A U54C U59C A69G | 0.524
C5U G12A C29U | 0.565
C5U G39A U53A | ≤ 0.5
C5U G6A | 0.884
C5U G18C G52C | ≤ 0.5
C5U G17C C30A | 0.548
C5U G25C A36C A40U | ≤ 0.5
C5U G44A U64G | 0.532
G6A A15C C27A A43G | 0.592
C5U U13A A43C C46G | 0.627
C5U G9A A37C C60U G67A | ≤ 0.5
G6A A14G G23A C24G G44A | ≤ 0.5
C5U G17C C24G G38C | 0.609
C5U U19G U53A | 0.529
C5U U32C C49U | 0.842

Variant | yeast fitness
C5U G38C C60U | ≤ 0.5
C5U U19C C24A U28A C46G C62U A70U | ≤ 0.5
C5U G58C U59C A70G | ≤ 0.5
C5U C49G | 0.919
C5U G9A G10C G25A C33G G39A | ≤ 0.5
C5U G39C C46U C49U G56A G68C | 0.669
C5U G10C C27G U28C G39C C46G A69U | ≤ 0.5
C5U G18C C22U G50A U54C | ≤ 0.5
G6A A14G C66A | ≤ 0.5
C5U U7A U35A A36U A45U C60G | ≤ 0.5
C5U U32C | 0.892
C5U U28G C61G | 0.58
C5U G17C C30A G50A C66G | ≤ 0.5
C5U G17A A36U U47A C66U | 0.58
C5U U28A C34U G41A | ≤ 0.5
C5U U16A C24U C66G | ≤ 0.5
G6A A15U C22A | ≤ 0.5
G6A A20G A36G C49G C55U | ≤ 0.5
G6A A14G C24A A36G A45U | ≤ 0.5
C5U G10C C30G C34U A42C | ≤ 0.5
C5U U32C U35C C49G | ≤ 0.5
C5U G44C A69U | 0.815
C5U U35G A45U A57C | ≤ 0.5
C5U U7C A40U U59A A65U G68A | 0.649

Variant | yeast fitness
C5U G38C | 0.719
C5U U7A C62A | ≤ 0.5
G6A A14U G52A G63C | ≤ 0.5
C5U U7C A40C C66U | ≤ 0.5
C5U U26C A40U | ≤ 0.5
C5U U8A G18C C29U A45C | 0.554
C5U G6A A65U C66U A70G | ≤ 0.5
C5U U32A C66U | 0.578
G6A A14C | 0.674
G6A A14U | 0.663
C5U U16G A20C A21G C30U | ≤ 0.5
C5U G51C | 0.691
C5U C61A | 0.612
C5U U19C A21U A37C C61A A65C | ≤ 0.5
C5U U13C U35G C49U | 0.608
C5U U16C A40G A43G G63C A69G | ≤ 0.5
C5U G12C U13A | ≤ 0.5
G6A A15C G39A A65G | ≤ 0.5
C5U U16G C34A U53C C60U | ≤ 0.5
C5U U8C A20G C30A C61A | 0.649
C5U U13A C61U | 0.624
C5U G10A A14C | 0.6
C5U G17C C24G G38C G51C U59G | ≤ 0.5
C5U G6C A21U U35C G39A | ≤ 0.5

Variant | yeast fitness
C5U U7C C30A A42C | 0.583
C5U G18A A42C | 0.674
C5U G56C C60A | 0.641
G6A A14U C22U A37G | ≤ 0.5
C5U G9A U54C C61G | 0.673
G6A A14G A45G | 0.797
C5U G23A A69U | ≤ 0.5
G6A A15U A69U A70U | ≤ 0.5
C5U G50C U54C | ≤ 0.5
C5U U7C U13G A36C C46U | 0.757
G6A A20C U28A C31A C33U A37C G50A A65U | ≤ 0.5
C5U U13G C33A A37C A70G | ≤ 0.5
C5U U13A A15G A20G C22G C46G G51A | ≤ 0.5
G6A A15C U16C | ≤ 0.5
C5U U47A G68C | 0.534
C5U U7C C46U | 0.728
C5U G6C G39A A45U C46G | 0.626
C5U G23A U54C | ≤ 0.5
C5U G18A A37C C61U | ≤ 0.5
C5U G9C A36G | 0.538
C5U U7G G9A C31G A36G | ≤ 0.5
G6A A20C C31U C33G | ≤ 0.5
G6A A15G C22A | ≤ 0.5
C5U U16C U59G | ≤ 0.5

Variant | yeast fitness
C5U G56A C61A | ≤ 0.5
C5U U32A A43G | ≤ 0.5
C5U U28G C62U A65G | ≤ 0.5
C5U U7A U35A A36U A45U | ≤ 0.5
C5U U19C C24A U28A | ≤ 0.5
C5U U7C U26A | 0.677
C5U G18C C49U U54G | ≤ 0.5
C5U G17A A40U A42C C49A G56A | ≤ 0.5
C5U U13G A42U | 0.627
C5U U28A G41A C62U | ≤ 0.5
C5U G17A | 0.929
G6A A14U C34A A70G | ≤ 0.5
C5U U8C A20G C30A C61A G67U | ≤ 0.5
G6A A20C A36C U47A G48C U54G A65C | ≤ 0.5
G6A A14U C61U | ≤ 0.5
G6A A14C A37U | 0.689
C5U U28C A45C | 0.672
C5U U28C C29U G63C A65U | ≤ 0.5
C5U U35A G44A | 0.558
G6A A20C G39C C60G C61G | ≤ 0.5
C5U G12C A42G C55A C62A | ≤ 0.5
G6A A15U G18C G23C A43G C60U | ≤ 0.5
C5U G25A C49U | 0.802
C5U U28A C30G | ≤ 0.5

Variant | yeast fitness
C5U C55A | 0.668
C5U U13C C22G C29A A45U | ≤ 0.5
C5U U35G U47A G48A | ≤ 0.5
G6A A14G C22G U35G A40C A70G | ≤ 0.5
C5U U13G C33A A37C | 0.555
C5U U7C C31A G39A | ≤ 0.5
C5U G41C | 0.91
C5U G18C A40G A43C U54A | 0.72
C5U U35A A45C | 0.602
C5U U26G | 0.969
C5U U26A | 0.915
C5U G23C U26C U32A A42U A65C | ≤ 0.5
G6A A15C A20U A57U | ≤ 0.5
C5U G6A C66U | 0.975
C5U U32C G39A C60U C61G | 0.527
C5U U8C A20G C30A A57U C61U | ≤ 0.5
C5U U28A A65U | 0.553
G6A A20C A57C | ≤ 0.5
C5U U19A C30A A42C U64C | ≤ 0.5
C5U G68C A69U | ≤ 0.5
C5U U19A A21G A43C G51C | ≤ 0.5
G6A A14U A20C U28C C46U G58A | ≤ 0.5
G6A A20C C29A G44C | ≤ 0.5
C5U U16C | 0.972

Variant | yeast fitness
C5U U16G | 0.809
C5U G9C C34U C60G | ≤ 0.5
G6A A15C U28A C31G U64A C66U G68C | ≤ 0.5
C5U C55G C61A | ≤ 0.5
C5U U26C A69C | 0.655
G6A A14G U35C A36G A45U | ≤ 0.5
C5U C55G C66U A69U | ≤ 0.5
C5U U13C C24G U26C A37G U54G C61G | 0.575
C5U G23C C55A | 0.566
C5U U13G C61U | 0.726
C5U U13C U19A A21U C24A | 0.511
C5U G12A G48A | 1.18
C5U U35C | 0.811
C5U U47C | 0.96
C5U U8C A21G A42U G58A | 0.726
C5U U7G C24U C34G A37C A42U C66U | ≤ 0.5
C5U U26A C55G C61A | ≤ 0.5
C5U U8C G41C A69U | ≤ 0.5
C5U G9A G39A G48A A57U | ≤ 0.5
C5U G23C U32C A42G U54A | ≤ 0.5
C5U G18C C22A G51C | 0.562
C5U G18A C30A G58A | ≤ 0.5
G6A A15C A20U A36U G39A | ≤ 0.5
